Measured values taken from ChEMBL document CHEMBL1122836, “Angiotensin converting enzyme inhibitors: structure-activity profile of 1-benzazepin-2-one derivatives” (J Med Chem, 1985).
pIC50: −log10 of the molar value.

How the values were obtained:
[1] = target: Angiotensin-converting enzyme (Homo sapiens, UniProt P12821); test: (§1) In vitro inhibitory activity against Angiotensin I converting enzyme
Rattus norvegicus [2] = test: In vivo inhibitory activity against Angiotensin I pressor response in normotensive rats after peroral administration; type: functional; settings: po, read-out: ID50 (the source's name)
Canis familiaris [3] = test: In vivo inhibitory activity against Angiotensin I pressor response in normotensive dog after peroral administration, ecperiment 2; type: functional; settings: Canis lupus familiaris, po; read-out: ID50 (the source's name)
Rattus norvegicus [4] = test: In vivo inhibitory activity against Angiotensin I pressor response in normotensive rats by peroral administration, experiment 2; type: functional; settings: po, read-out: ID50 (the source's name)
Rattus norvegicus [5] = test: Maximal changes in blood pressure recorded during the 4 day test period in spontaneous hypertensive rats, at 1 mg/kg peroral dose; type: functional; settings: route oral
Rattus norvegicus [6] = test: Maximal changes in blood pressure recorded during the 4 day test period in spontaneous hypertensive rats, at 3 mg/kg peroral dose; type: functional; settings: route oral
In short: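 Spontaneously hypertensive rats dosed orally with test compound. Blood pressure was recorded over a 4-day test period. The value is the maximal change in blood pressure seen in that period, given in mm with the oral dose (mg/kg) in brackets.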

Canis familiaris [7] = test: In vivo inhibitory activity against Angiotensin I pressor response in normotensive dog after peroral administration, experiment 1; type: functional; settings: Canis lupus familiaris, po; read-out: ID50 (the source's name)
[8] = target: T1, Angiotensin-converting enzyme (Rattus norvegicus, UniProt P47820); test: as §1
T1 sequence (P47820 whole entry): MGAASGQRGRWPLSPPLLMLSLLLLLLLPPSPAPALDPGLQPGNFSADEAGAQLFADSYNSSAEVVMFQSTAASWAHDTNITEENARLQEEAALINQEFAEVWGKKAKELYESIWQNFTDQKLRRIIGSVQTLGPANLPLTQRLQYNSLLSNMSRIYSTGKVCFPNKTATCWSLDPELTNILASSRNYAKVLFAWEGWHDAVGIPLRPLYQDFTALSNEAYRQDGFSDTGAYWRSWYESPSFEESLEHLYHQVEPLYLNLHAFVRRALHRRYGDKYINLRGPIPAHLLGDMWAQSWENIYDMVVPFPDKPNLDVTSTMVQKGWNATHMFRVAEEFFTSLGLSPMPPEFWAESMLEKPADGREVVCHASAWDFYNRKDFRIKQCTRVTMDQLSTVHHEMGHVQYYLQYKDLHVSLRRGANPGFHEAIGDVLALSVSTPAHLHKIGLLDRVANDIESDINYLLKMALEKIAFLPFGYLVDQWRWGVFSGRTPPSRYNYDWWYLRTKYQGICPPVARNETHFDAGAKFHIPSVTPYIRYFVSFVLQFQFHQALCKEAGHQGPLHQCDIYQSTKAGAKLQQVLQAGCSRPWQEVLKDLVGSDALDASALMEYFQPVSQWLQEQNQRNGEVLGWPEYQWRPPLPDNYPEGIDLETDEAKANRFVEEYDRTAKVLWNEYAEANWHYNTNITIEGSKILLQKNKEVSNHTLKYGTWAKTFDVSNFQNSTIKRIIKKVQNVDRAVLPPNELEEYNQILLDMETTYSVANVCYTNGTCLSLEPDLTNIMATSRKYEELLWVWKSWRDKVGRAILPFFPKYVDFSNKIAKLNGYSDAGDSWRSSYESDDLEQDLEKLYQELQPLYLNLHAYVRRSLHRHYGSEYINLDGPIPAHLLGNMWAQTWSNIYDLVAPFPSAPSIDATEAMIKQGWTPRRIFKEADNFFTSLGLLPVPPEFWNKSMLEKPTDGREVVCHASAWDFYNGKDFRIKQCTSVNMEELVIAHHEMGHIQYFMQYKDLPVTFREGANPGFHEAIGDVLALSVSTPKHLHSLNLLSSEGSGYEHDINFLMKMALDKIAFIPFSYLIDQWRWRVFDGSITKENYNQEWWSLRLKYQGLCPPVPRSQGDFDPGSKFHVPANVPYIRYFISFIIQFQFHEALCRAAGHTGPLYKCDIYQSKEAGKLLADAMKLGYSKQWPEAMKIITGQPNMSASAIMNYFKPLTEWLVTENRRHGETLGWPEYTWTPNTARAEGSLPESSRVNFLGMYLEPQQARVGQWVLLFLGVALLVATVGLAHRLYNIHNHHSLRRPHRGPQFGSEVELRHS

Rattus norvegicus [9] = test: Maximal changes in blood pressure recorded during the 4 day test period in spontaneous hypertensive rats, at 30 mg/kg peroral dose; type: functional; settings: route oral
In short: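 Spontaneously hypertensive rats dosed orally and blood pressure recorded over a 4-day test period. Readout is the maximal change in blood pressure (mm) with the oral dose noted; pressure also followed at 24 h after dosing.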

Canis familiaris [10] = test: In vivo inhibitory activity against Angiotensin I pressor response in normotensive dog after peroral administration; type: functional; settings: Canis lupus familiaris, po; read-out: ID50 (the source's name)

Sequence of Angiotensin-converting enzyme (Homo sapiens, UniProt P12821) (P12821 whole entry): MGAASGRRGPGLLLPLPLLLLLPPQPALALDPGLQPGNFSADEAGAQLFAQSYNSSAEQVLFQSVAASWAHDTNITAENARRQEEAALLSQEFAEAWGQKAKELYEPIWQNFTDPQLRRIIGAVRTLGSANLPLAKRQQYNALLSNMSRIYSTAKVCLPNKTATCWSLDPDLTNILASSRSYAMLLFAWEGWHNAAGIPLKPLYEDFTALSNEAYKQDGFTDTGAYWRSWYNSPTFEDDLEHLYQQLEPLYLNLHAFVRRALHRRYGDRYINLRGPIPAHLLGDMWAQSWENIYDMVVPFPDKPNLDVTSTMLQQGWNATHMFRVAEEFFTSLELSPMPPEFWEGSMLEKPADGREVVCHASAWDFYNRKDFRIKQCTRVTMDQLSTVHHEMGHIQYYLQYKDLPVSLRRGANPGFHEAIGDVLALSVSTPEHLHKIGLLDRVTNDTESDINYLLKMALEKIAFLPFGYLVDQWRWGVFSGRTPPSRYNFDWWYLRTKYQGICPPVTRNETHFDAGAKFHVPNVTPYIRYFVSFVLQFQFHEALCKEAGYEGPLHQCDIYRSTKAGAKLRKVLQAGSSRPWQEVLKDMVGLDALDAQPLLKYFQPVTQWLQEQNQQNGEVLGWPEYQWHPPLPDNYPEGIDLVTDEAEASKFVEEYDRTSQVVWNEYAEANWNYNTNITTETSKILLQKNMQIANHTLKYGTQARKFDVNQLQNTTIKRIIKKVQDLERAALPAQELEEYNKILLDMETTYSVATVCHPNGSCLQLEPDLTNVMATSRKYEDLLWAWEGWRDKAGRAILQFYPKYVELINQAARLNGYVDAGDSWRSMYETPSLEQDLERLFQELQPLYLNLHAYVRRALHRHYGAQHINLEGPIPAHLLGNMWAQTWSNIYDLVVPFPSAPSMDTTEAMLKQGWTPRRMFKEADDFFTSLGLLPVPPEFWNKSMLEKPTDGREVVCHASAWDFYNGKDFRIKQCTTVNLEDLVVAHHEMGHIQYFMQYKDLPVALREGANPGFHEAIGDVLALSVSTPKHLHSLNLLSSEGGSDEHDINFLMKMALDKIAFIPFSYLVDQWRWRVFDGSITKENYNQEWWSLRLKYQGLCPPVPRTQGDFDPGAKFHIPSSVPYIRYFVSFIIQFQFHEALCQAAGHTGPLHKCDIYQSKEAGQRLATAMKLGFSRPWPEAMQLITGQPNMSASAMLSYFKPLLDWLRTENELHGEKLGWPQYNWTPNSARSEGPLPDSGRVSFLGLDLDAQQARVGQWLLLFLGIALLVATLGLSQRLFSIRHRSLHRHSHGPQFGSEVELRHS

Structure (SMILES)	pIC50 [1]	other results
O=C(O)CN1C(=O)[C@@H](N[C@@H](CSCc2ccccc2)C(=O)O)CCc2ccccc21	8.54	
CCOC(=O)[C@H](CCCCNC(=O)OCc1ccccc1)N[C@H]1CCc2ccccc2N(CC(=O)O)C1=O	7.82	
COC(=O)[C@H](CC(C)C)N[C@H]1CCc2ccccc2N(CC(=O)O)C1=O	6.00	
O=C(O)CN1C(=O)[C@@H](N[C@@H](Cc2ccccc2)C(=O)O)CCc2ccccc21	8.07	
CCOC(=O)[C@H](Cc1c[nH]c2ccccc12)N[C@H]1CCc2ccccc2N(CC(=O)O)C1=O	6.27	
O=C(O)CN1C(=O)[C@@H](N[C@@H](CSc2ccccc2)C(=O)O)CCc2ccccc21	8.40	
CC(C)(C)OC(=O)NCCCC[C@H](N[C@H]1CCc2ccccc2N(CC(=O)O)C1=O)C(=O)O	8.40	
CCCC[C@H](N[C@H]1CCc2ccccc2N(CC(=O)O)C1=O)C(=O)OCC	5.59	
CC(C)C[C@H](N[C@H]1CCc2ccccc2N(CC(=O)O)C1=O)C(=O)O	7.35	
CSCC[C@H](N[C@H]1CCc2ccccc2N(CC(=O)O)C1=O)C(=O)O	8.19	
CCOC(=O)[C@H](CCCCN)N[C@H]1CCc2ccccc2N(CC(=O)O)C1=O	7.40	
CCCC[C@H](N[C@H]1CCc2ccccc2N(CC(=O)O)C1=O)C(=O)O	8.30	
O=C(O)CN1C(=O)[C@@H](N[C@@H](COCc2ccccc2)C(=O)O)CCc2ccccc21	8.00	
O=C(O)CN1C(=O)[C@@H](N[C@@H](CSCCc2ccccc2)C(=O)O)CCc2ccccc21	8.15	
O=C(O)CN1C(=O)[C@@H](N[C@@H](CCCCNC(=O)OCc2ccccc2)C(=O)O)CCc2ccccc21	7.89	
O=C(O)CN1C(=O)[C@@H](N[C@@H](Cc2c[nH]c3ccccc23)C(=O)O)CCc2ccccc21	7.89	
CCC[C@H](N[C@H]1CCc2ccccc2N(CC(=O)O)C1=O)C(=O)O	8.22	
CCOC(=O)[C@H](CCc1ccccc1)N[C@@H](C)C(=O)N1CCC[C@H]1C(=O)O		ED50 (Rattus norvegicus [2]): 0.14 mg/kg; ED50 (Canis familiaris [3]): 0.096 mg/kg; ED50 (Rattus norvegicus [4]): 0.28 mg/kg; Delta blood pressure (Rattus norvegicus [5]): -35 mmHg; Delta blood pressure (Rattus norvegicus [6]): -54 mmHg; ED50 (Canis familiaris [7]): 0.15 mg/kg
CCOC(=O)[C@H](CCc1ccccc1)N[C@H]1CCc2ccccc2N(CC(=O)O)C1=O [BENAZEPRIL]		ED50 (Rattus norvegicus [2]): 0.1 mg/kg; pIC50 [8]: 8.77; Delta blood pressure (Rattus norvegicus [6]): 50 mmHg
NCCCC[C@H](N[C@H]1CCc2ccccc2N(CC(=O)O)C1=O)C(=O)O [LIBENZAPRIL]	8.15	ED50 (Rattus norvegicus [2]): 1.7 mg/kg; Delta blood pressure (Rattus norvegicus [9]): -69 mmHg; ED50 (Canis familiaris [10]): 0.07 mg/kg
